Consider 15 compounds from PubChem BioAssay.

Activity calls are given as the source filed them.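 How the source made its calls, unless noted: active means viability at or under a set limit in both replicates, limit being median viability minus 3 SD (cut at about 48% in these data, passing the limit was not always enough); inconclusive means at or under the limit in just one replicate; inactive means at or above the limit in both replicates.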

The nature of test [1]: Her2 expression decrease, cell viability multiplex – SKBR3 breast tumor cells, AlphaScreen, ATP viability, primary screen (AID 461;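 active means Her2 level under about 52% in both replicate screens, with viability over 70% of control, limit read from the data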;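 on Her2 level: lower value means less Her2 protein in the cells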;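 on viability: percent of carrier control wells set as 100% viability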). The note with it: SKBR3 Her2 protein level, 18-24 h, measured here: SKBR3 viability, ATP luminescence, at 10 µM. Background: Bead proximity is the source of the signal in Alpha formats.
Test [2] has as its target Receptor tyrosine-protein kinase erbB-2 (Homo sapiens) (UniProt P04626). The description is as above. The note with it: 18-24 h, at 10 µM, stronger effect = lower value.
The nature of test [3]: reduced viability of SK-BR-3 breast cancer cells – cell-based, 24 h, human, pilot screen (AID 572;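 active means viability at or below 10% of carrier control in both of two separate runs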;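 further: compound exposure lasted between 18 and 24 h rather than exactly 24 h; 100% = carrier-treated control wells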). The note with it: SK-BR-3 viability, CellTiter-Glo luminescence, at 10 µM, stronger effect = lower value. Background: Cellular ATP, detected with luciferase, serves as a proxy for viable cell number.
Test [4] is described as follows: HUVEC growth inhibition – cell-based, human, primary screen (AID 575;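 active means viability at or below 30% in both replicate assays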;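 further: 100% = median of untreated cell wells with 0.1% DMSO on each plate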). To be noted: HUVEC proliferation, CellTiter-Glo luminescence, 72 h; at 10 µM; stronger effect = lower value. The essentials:
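System – primary HUVEC, no more than 12 passages · Medium – Low-serum (2% FBS) EBM, supplemented · Times – 72 h exposure, 37 °C, 5% CO2, 30 min RT equilibration · Measured by – luminescent ATP assay · Read-out – % viability relative to median vehicle-well signal on each plate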

Test [5] is described as follows: H69AR cell proliferation blockers – human, duplicate replicates, primary screen (AID 580).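 Further: 100% = mean luminescence of untreated wells and 0% = no signal.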 To be noted: H69AR lung tumor cells viability, ATP luminescence, 72 h; at 10 µM; stronger effect = lower value.
The nature of test [6]: MRP1 drug-resistance reversers in H69AR cells – cell-based, doxorubicin co-treatment, pilot screen (AID 601;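 active means viability loss from added drug above about 55%, and viability with drug at most 40%, in both replicates, limit read from the data, passing the limit was not always enough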). The note with it: CellTiter-Glo, 72 h, at 10 µM; for differential viability (reversal): stronger effect = higher value.
Test [7] in a line: yeast transport mutant growth inhibition pilot in 384-well plates, post-Golgi transport modulator project (AID 636; in the data active means inhibition above about 31%). To be noted: absorbance 615 nm, about 18 h, stronger effect = higher value.
A short description of test [8]: growth suppression of yeast trafficking mutant, preliminary HTS, modulators of trafficking downstream of Golgi apparatus project, 1536-format plate, OD 615 nm (AID 637; in the data active means inhibition above about 30%). To be noted: yeast transport mutant growth, absorbance 615 nm, 18 h; stronger effect = higher value.
The mark [9] stands for this setting: H69AR cells + 2 uM doxorubicin, measured here: viability with 2 uM doxorubicin, stronger effect = lower value.
Where [10] appears, read: H69AR cells, compound alone cytotoxicity.

By viability is commonly meant a read-out of living cells in per cent, often relative to untreated cells. One may read the inhibition as the change of the read-out against control, counted positive when it falls.

Chain of Receptor tyrosine-protein kinase erbB-2 (Homo sapiens) (P04626 whole entry, looked up): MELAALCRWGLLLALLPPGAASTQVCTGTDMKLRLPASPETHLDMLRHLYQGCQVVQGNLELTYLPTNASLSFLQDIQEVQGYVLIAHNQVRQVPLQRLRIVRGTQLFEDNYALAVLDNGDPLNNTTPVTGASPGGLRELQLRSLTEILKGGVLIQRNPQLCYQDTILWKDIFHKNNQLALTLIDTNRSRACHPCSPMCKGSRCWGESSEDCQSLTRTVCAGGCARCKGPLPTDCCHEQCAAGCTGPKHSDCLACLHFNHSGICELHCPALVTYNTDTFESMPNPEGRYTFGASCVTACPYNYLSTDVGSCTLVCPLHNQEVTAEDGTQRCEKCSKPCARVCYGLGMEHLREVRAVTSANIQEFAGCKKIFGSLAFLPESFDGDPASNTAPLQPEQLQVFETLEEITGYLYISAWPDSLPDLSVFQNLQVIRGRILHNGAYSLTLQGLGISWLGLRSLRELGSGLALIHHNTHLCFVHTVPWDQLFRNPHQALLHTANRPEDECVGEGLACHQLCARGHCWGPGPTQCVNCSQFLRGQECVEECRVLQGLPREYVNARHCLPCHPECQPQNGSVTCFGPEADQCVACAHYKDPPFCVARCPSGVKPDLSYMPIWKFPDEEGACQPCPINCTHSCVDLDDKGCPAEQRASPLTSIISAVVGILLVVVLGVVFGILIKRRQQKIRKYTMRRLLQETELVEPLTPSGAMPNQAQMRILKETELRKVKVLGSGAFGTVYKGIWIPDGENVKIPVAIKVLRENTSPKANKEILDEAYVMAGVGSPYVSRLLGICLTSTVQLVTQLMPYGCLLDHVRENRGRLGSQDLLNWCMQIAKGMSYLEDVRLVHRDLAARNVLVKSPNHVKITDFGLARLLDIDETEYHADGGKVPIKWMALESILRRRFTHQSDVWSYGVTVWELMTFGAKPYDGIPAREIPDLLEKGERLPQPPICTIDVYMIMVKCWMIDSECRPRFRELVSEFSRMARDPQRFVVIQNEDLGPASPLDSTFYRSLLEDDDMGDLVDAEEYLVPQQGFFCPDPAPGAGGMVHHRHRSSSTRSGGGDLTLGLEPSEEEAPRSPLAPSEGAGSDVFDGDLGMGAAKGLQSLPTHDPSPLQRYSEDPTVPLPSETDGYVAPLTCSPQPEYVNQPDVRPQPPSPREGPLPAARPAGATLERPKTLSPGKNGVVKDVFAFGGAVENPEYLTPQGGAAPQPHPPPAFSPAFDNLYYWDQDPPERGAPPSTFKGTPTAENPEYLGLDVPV

Take `COC(=O)c1sc(N2C(=O)C(O)=C(C(=O)c3ccc(C)o3)C2c2ccc(F)cc2)nc1C` (stereo not given): the viability in test [1] is 95%; in test [3], 95% (inactive); in test [4] it was 113% (inactive); in test [5], 135% (inactive); in test [6] (setting [9]), 73.8%; in test [6] (setting [10]), 135%. Moreover, the Her2 level in test [2] was 81.5% (inactive). For the same compound, the differential viability (reversal) in test [6] (H69AR cells + 2 uM doxorubicin) was 61.4% (inactive). Besides, the inhibition in test [7] was -1.08% (inactive); in test [8], -1.48% (inactive).
Take `CCCCn1c(NCCC)nc2c1c(=O)[nH]c(=O)n2C`: the viability is 96% in test [1]; 96% (inactive) in test [3]; 113% (inactive) in test [4]; 93.7% (inactive) in test [5]; 81% in test [6] (setting [9]); 93.7% in test [6] (setting [10]). The Her2 level in test [2] is 80% (inactive). The differential viability (reversal) in test [6] (H69AR cells + 2 uM doxorubicin) is 12.8% (inactive). The results for the inhibition in test [7] and in test [8] were -3.51% (inactive) and -0.66% (inactive), respectively.
Turning to `Cc1ccc(-c2cn3nc(C)c(C)nc3n2)cc1`, the viability in test [1] is 106%; in test [3], 106% (inactive); in test [4], 75.4% (inactive); in test [5], 85.5% (inactive); in test [6] (setting [9]), 81.5%; in test [6] (setting [10]), 85.5%. The Her2 level in test [2] was 94% (inactive). For the same compound, the differential viability (reversal) in test [6] (H69AR cells + 2 uM doxorubicin) was 4% (inactive). The inhibition in test [7] is -4.93% (inactive); in test [8], 0% (inactive).
Turning to `COc1ccc(OCC(=O)N2CCN(C(=O)Cc3ccccc3)CC2)cc1`, the viability in test [1] is 90%; in test [3] it was 90% (inactive); in test [4], 101% (inactive); in test [5], 84.6% (inactive); in test [6] (setting [9]) it was 96.7%; in test [6] (setting [10]), 84.6%. Further, in test [2], the Her2 level was 96% (inactive). In addition, the differential viability (reversal) in test [6] (H69AR cells + 2 uM doxorubicin) is -12.1% (inactive). Also, the inhibition is 0% (inactive) in test [7] and 23.2% (inactive) in test [8].
Take `Cc1oc(-c2ccccc2F)nc1CS(=O)(=O)CC(=O)N1CCN(Cc2ccccc2)CC1`: the viability is 77.5% in test [1]; 77.5% (inactive) in test [3]; 102% (inactive) in test [4]; 90.2% (inactive) in test [5]; 91.4% in test [6] (setting [9]); 90.2% in test [6] (setting [10]). Further, the Her2 level in test [2] is 91.5% (inactive). Moreover, the differential viability (reversal) in test [6] (H69AR cells + 2 uM doxorubicin) was -1.19% (inactive). Further, the inhibition in test [7] is -3.07% (inactive); in test [8], -0.98% (inactive).
Consider `Cc1cccc(N2CCN(C(=O)CCn3c(=S)[nH]c4cc5c(cc4c3=O)OCO5)CC2C)c1` (stereo not given), for which the viability in test [1] is 86%; in test [3], 86% (inactive); in test [4] it was 38.2% (inactive); in test [5], 50.8% (inactive); in test [6] (setting [9]), 56.8%; in test [6] (setting [10]), 50.8%. For the same compound, the Her2 level in test [2] was 85.5% (inactive). Moreover, the differential viability (reversal) in test [6] (H69AR cells + 2 uM doxorubicin) was -5.97% (inactive). The results for the inhibition in test [7] and in test [8] were -1.3% (inactive) and 1.27% (inactive), respectively.
For `Fc1cc(F)c(F)c(SCCc2ccncc2)c1F`, the viability in test [1] was 97%; in test [3], 97% (inactive); in test [4], 93.8% (inactive); in test [5] it was 85.3% (inactive); in test [6] (setting [9]), 80.3%; in test [6] (setting [10]), 85.3%. In test [2], the Her2 level is 81.5% (inactive). The differential viability (reversal) in test [6] (H69AR cells + 2 uM doxorubicin) was 5% (inactive). Besides, the results for the inhibition in test [7] and in test [8] were 0.67% (inactive) and 1.45% (inactive), respectively.
As to `COC(=O)c1cc(-c2c(C)oc3cc(O)ccc3c2=O)c(C)o1`, the viability in test [1] is 100%; in test [3] it was 100% (inactive); in test [4], 91.3% (inactive); in test [5], 84.9% (inactive); in test [6] (setting [9]) it was 91.1%; in test [6] (setting [10]), 84.9%. Also, the Her2 level in test [2] is 90.5% (inactive). For the same compound, the differential viability (reversal) in test [6] (H69AR cells + 2 uM doxorubicin) is -6.25% (inactive). In addition, the inhibition is -4.94% (inactive) in test [7] and -1.27% (inactive) in test [8].
With `Cc1cc(C(=O)NCCN2CCCCC2C)n(-c2ccccc2)n1` (stereo not given), the viability in test [1] is 87.5%; in test [3], 87.5% (inactive); in test [4] it was 92.3% (inactive); in test [5], 92.6% (inactive); in test [6] (setting [9]), 89.1%; in test [6] (setting [10]), 92.6%. In test [2], the Her2 level is 116% (inactive). Also, in test [6] (H69AR cells + 2 uM doxorubicin), the differential viability (reversal) was 3.49% (inactive). In addition, the inhibition in test [7] is -2.8% (inactive); in test [8] it was -3.77% (inactive).
In the case of `O=C(Nc1ccc(F)cc1)c1cccc2c1C(=O)N(Cc1ccccn1)C2`, the viability is 95.5% in test [1]; 95.5% (inactive) in test [3]; 87.5% (inactive) in test [4]; 96% (inactive) in test [5]; 79.9% in test [6] (setting [9]); 96% in test [6] (setting [10]). In test [2], the Her2 level is 90% (inactive). Also, in test [6] (H69AR cells + 2 uM doxorubicin), the differential viability (reversal) was 16.1% (inactive). Further, the inhibition in test [7] is -0.92% (inactive); in test [8], -3.06% (inactive).
`CC(=O)Nc1cccc(NC(=O)c2oc3ccccc3c2C)c1`: the viability in test [1] was 81.5%; in test [3], 81.5% (inactive); in test [4] it was 76.8% (inactive); in test [5], 68.9% (inactive); in test [6] (setting [9]), 81.3%; in test [6] (setting [10]), 68.9%. In test [2], the Her2 level was 92.5% (inactive). The differential viability (reversal) in test [6] (H69AR cells + 2 uM doxorubicin) is -12.4% (inactive). Further, the inhibition in test [7] was -4.8% (inactive); in test [8], -1.43% (inactive).
Regarding `COc1ccc(-c2ccc(Nc3ccc(S(=O)(=O)N4CCCC4)cc3)nn2)cc1OC`, the viability is 77.5% in test [1]; 77.5% (inactive) in test [3]; 61.6% (inactive) in test [4]; 53.6% (inactive) in test [5]; 56.5% in test [6] (setting [9]); 53.6% in test [6] (setting [10]). Moreover, the Her2 level in test [2] is 70.5% (inactive). For the same compound, in test [6] (H69AR cells + 2 uM doxorubicin), the differential viability (reversal) was -2.87% (inactive). For the same compound, the inhibition is -6.8% (inactive) in test [7] and -1.97% (inactive) in test [8].
Take `COCCN(CC(=O)NC1CCCCC1)C(=O)CSc1nc2ccccc2o1`: the viability was 98% in test [1]; 98% (inactive) in test [3]; 90.8% (inactive) in test [4]; 97.6% (inactive) in test [5]; 93.5% in test [6] (setting [9]); 97.6% in test [6] (setting [10]). In addition, the Her2 level in test [2] was 96% (inactive). Moreover, the differential viability (reversal) in test [6] (H69AR cells + 2 uM doxorubicin) is 4.13% (inactive). Besides, the inhibition in test [7] is -0.39% (inactive); in test [8], -5.24% (inactive).
Take `Cc1cc(C(=O)CSc2nc3ccccc3[nH]2)c(C)n1C`: the viability is 100% in test [1]; 100% (inactive) in test [3]; 120% (inactive) in test [4]; 94.4% (inactive) in test [5]; 81.6% in test [6] (setting [9]); 94.4% in test [6] (setting [10]). The Her2 level in test [2] is 86% (inactive). Also, the differential viability (reversal) in test [6] (H69AR cells + 2 uM doxorubicin) was 12.8% (inactive). The inhibition was -4.93% (inactive) in test [7] and -8.36% (inactive) in test [8].
As for `O=C1N(CCCCN2C(=O)C3(OCCO3)c3ccccc32)c2ccccc2C12OCCO2`, the viability in test [1] is 100%; in test [3], 100% (inactive); in test [4], 73.2% (inactive); in test [5], 84.9% (inactive); in test [6] (setting [9]), 73.7%; in test [6] (setting [10]), 84.9%. Further, the Her2 level in test [2] is 84.5% (inactive). The differential viability (reversal) in test [6] (H69AR cells + 2 uM doxorubicin) was 11.1% (inactive). Further, the inhibition in test [7] is -0.39% (inactive); in test [8], 11.5% (inactive).
